From ChEMBL document CHEMBL5143736, “Discovery and Optimization of a Synthetic Class of Nectin-4-Targeted CD137 Agonists for Immuno-oncology” (J Med Chem, 2022)
In brackets after ≈: the same amount, converted by molar mass. Activity calls are given as the source filed them. The rule behind the calls is not given here.

Assays:
[1] = Half life in Sprague-Dawley rat at 2 mg/kg, iv by LC/MS/MS analysis; settings: in vivo
[2] = biological target: T1, Tumor necrosis factor receptor superfamily member 9 (Homo sapiens, UniProt Q07011); experiment: Binding affinity to human CD137 assessed as dissociation constant by surface plasmon resonance analysis
T1 sequence (Q07011 whole entry): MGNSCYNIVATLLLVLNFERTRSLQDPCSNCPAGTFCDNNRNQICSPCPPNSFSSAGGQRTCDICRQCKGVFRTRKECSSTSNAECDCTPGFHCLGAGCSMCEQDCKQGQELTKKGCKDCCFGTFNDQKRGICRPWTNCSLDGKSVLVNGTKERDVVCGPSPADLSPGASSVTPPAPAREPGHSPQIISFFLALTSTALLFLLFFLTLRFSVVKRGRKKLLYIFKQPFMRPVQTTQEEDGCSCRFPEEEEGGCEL
In short: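 Biacore T200 SPR, human CD137, 25 °C. Peptide series in PBS/0.05% Tween 20 with 0.5% DMSO: top 500 nM (threefold) or 10 μM (twofold), 6 further dilutions. Flow 90 μL/min, 60 s association, 100–600 s dissociation, glycine pH 2 regeneration. DMSO-corrected and double-referenced; kinetic fit gives ka, kd, KD.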

PBMC [3] = experiment: […] activity in human PBMC stimulated with anti-CD3-mediated CD137 expression in cocultured with […] cell line assessed as increase in secretion of IFN gamma incubated for 48 hrs by Luminex assay; type: functional, cell-based; settings: DDE = dose-dependent effect
In short: (§1)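 Healthy-donor PBMCs were thawed into R10 medium and cocultured with HT1376 cells at 10:1 effector:target (1×10^5 PBMC:1×10^4 tumor cells per well). Soluble anti-CD3 OKT3 (100 ng/mL) was added on day 0, then compound, 37 °C, 5% CO2. Supernatant IFNγ and IL-2 taken at 24 and 48 h, measured by Luminex. Four-parameter fit, n = 3, repeated in multiple donors.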

PBMC [4] = experiment: […] activity in human PBMC stimulated with anti-CD3-mediated CD137 expression in cocultured with […] cell line assessed as increase in secretion of IL2 incubated for 48 hrs by Luminex assay; type: functional, cell-based; settings: DDE = dose-dependent effect
In short: as §1

[5] = Thermodynamic solubility of the compound in phosphate buffer at pH 7.4; type: physicochemical; settings: read-out: Therm_solubility
In short: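 Thermodynamic solubility measured in 50 mM phosphate buffer, pH 7.4.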

[6] = Plasma clearance in Cynomolgus monkey at 1 mg/kg, iv administered for 30 min by LC-MS/MS analysis; type: ADME, organism-based, Macaca fascicularis
In short: (§2)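 Male naïve cynomolgus monkeys received 1 mg/kg as a 30 min IV infusion in 25 mM histidine HCl, 10% sucrose, pH 7 (n = 2 animals/compound). Serial K2-EDTA plasma was protein-precipitated with internal standard and analysed by LC–MS/MS (Orbitrap, positive ion). Noncompartmental analysis gave clearance, Vdss and terminal half-life.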

[7] = Volume of distribution at steady state in Cynomolgus monkey at 1 mg/kg, iv administered for 30 min by LC-MS/MS analysis; type: ADME, organism-based, Macaca fascicularis; settings: plasma, read-out: Vdss
In short: as §2

[8] = Half life in Cynomolgus monkey at 1 mg/kg, iv administered for 30 min by LC-MS/MS analysis; type: ADME, organism-based, Macaca fascicularis; settings: plasma
In short: as §2

[9] = biological target: T1, Tumor necrosis factor receptor superfamily member 9; experiment: Agonist activity at human CD137 expressed in Jurkat T cells co-expressing response element driven luciferase reporter gene assessed as fold change in EC50 at 1:1 Nectin-4/CD137 ratio measured after 6 hrs by HT1376/CD137 reporter co-culture assay; type: cell-based; settings: filed as agonist
[10] = biological target: T1, Tumor necrosis factor receptor superfamily member 9; experiment: Agonist activity at human CD137 expressed in Jurkat T cells co-expressing response element driven luciferase reporter gene assessed as fold change in Emax at 1:1 Nectin-4/CD137 ratio measured after 6 hrs by HT1376/CD137 reporter co-culture assay; type: cell-based; settings: filed as agonist
CT26 [11] = experiment: Antitumor activity against mouse CT26 cells expressed in CD137 transfected in BALB/c mouse at 1mg/kg, qd
CT26 [12] = experiment: Antitumor activity against mouse CT26 cells expressed in CD137 transfected in BALB/c mouse at 5 mg/kg, ip
[13] = biological target: T1, Tumor necrosis factor receptor superfamily member 9; experiment: Induction of recombinant human CD137 assessed as increase in fold change in EC50 incubated for 6 hrs by luminescence based microplate reader assay; settings: filed as agonist
[14] = biological target: T1, Tumor necrosis factor receptor superfamily member 9; experiment: Induction of recombinant human CD137 assessed as increase in fold change in Emax incubated for 6 hrs by luminescence based microplate reader assay; settings: filed as agonist
[15] = biological target: T1, Tumor necrosis factor receptor superfamily member 9; experiment: Binding affinity to human CD137 assessed as dissociation constant using 1:1 Nectin-4/CD137 by surface plasmon resonance analysis; settings: filed as agonist
In short: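 Biacore T200 SPR against human CD137 protein at 25 °C. Peptide series in PBS/0.05% Tween 20 with 0.5% final DMSO; top concentration 500 nM (6 further threefold dilutions) or 10 μM (6 further twofold dilutions). 60 s association, 100–600 s dissociation, 10 mM glycine pH 2 regeneration. Data DMSO-corrected and double-referenced; kinetic fit gives ka, kd and KD.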

CCCC[C@@H]1NC(=O)[C@H](Cc2ccc(O)cc2)NC(=O)[C@@H]2CCCN2C(=O)[C@H](CC(=O)O)NC(=O)[C@H](C)NC(=O)[C@H](Cc2ccccc2)NC(=O)[C@@H]2CSCCC(=O)N3CN(CN(C3)C(=O)CCSC[C@@H](C(=O)N[C@@H](CNC(=O)CCOCCOCCOCCOCCOCCn3cc(CCC(=O)N[C@H]4CSCCC(=O)N5CN6CN(C5)C(=O)CCSC[C@H](NC(=O)[C@@H](CC(=O)O)NC(=O)[C@H](Cc5cccc7ccccc57)NC(=O)[C@@H]5CCCN5C4=O)C(=O)N[C@@H](CCSC)C(=O)N[C@@H](CCCCNC(=N)N)C(=O)N[C@@H](CC(=O)O)C(=O)N[C@@H](Cc4c[nH]c5ccccc45)C(=O)N[C@@H](CO)C(=O)N[C@@H]([C@@H](C)O)C(=O)N4CCC[C@H]4C(=O)N4C[C@H](O)C[C@H]4C(=O)N[C@@H](Cc4c[nH]c5ccccc45)C(=O)N[C@H](C(N)=O)CSCCC6=O)nn3)C(N)=O)NC1=O)C(=O)CCSC[C@H](NC(C)=O)C(=O)N[C@@H](CC(C)(C)C)C(=O)N1CCC[C@H]1C(=O)N[C@@H](CCC(=O)O)C(=O)N[C@H](C)C(=O)N1CCC[C@H]1C(=O)N[C@@H](Cc1ccc(O)cc1)C(=O)N2
half-life [1]: 57.6 min

CCCC[C@@H]1NC(=O)[C@H](Cc2ccc(O)cc2)NC(=O)[C@@H]2CCCN2C(=O)[C@H](CCC(=O)O)NC(=O)[C@H](C)NC(=O)[C@H](Cc2ccccc2)NC(=O)[C@@H]2CSCCC(=O)N3CN(CN(C3)C(=O)CCSC[C@H](NC(C)=O)C(=O)N[C@@H](CC(C)(C)C)C(=O)N3CCC[C@H]3C(=O)N[C@@H](CCC(=O)O)C(=O)N[C@H](CCCCNC(=O)CCc3cn(CCOCCOCCOCCOCCOCCC(=O)N[C@H]4CSCCC(=O)N5CN6CN(C5)C(=O)CCSC[C@H](NC(=O)[C@@H](CC(=O)O)NC(=O)[C@H](Cc5cccc7ccccc57)NC(=O)[C@@H]5CCCN5C4=O)C(=O)N[C@@H](CCSC)C(=O)N[C@@H](CCCCNC(=N)N)C(=O)N[C@@H](CC(=O)O)C(=O)N[C@@H](Cc4c[nH]c5ccccc45)C(=O)N[C@@H](CO)C(=O)N[C@@H]([C@@H](C)O)C(=O)N4CCC[C@H]4C(=O)N4C[C@H](O)C[C@H]4C(=O)N[C@@H](Cc4c[nH]c5ccccc45)C(=O)N[C@H](C(N)=O)CSCCC6=O)nn3)C(=O)N3CCC[C@H]3C(=O)N[C@@H](Cc3ccc(O)cc3)C(=O)N2)C(=O)CCSC[C@@H](C(N)=O)NC1=O
Kd [2]: 2370 nM

CCCC[C@@H]1NC(=O)[C@H](Cc2ccc(O)cc2)NC(=O)[C@@H]2CCCN2C(=O)[C@H](CC(N)=O)NC(=O)[C@H](C)NC(=O)[C@H](Cc2ccccc2)NC(=O)[C@@H]2CSCCC(=O)N3CN(CN(C3)C(=O)CCSC[C@H](NC(C)=O)C(=O)N[C@@H](CC(C)(C)C)C(=O)N3CCC[C@H]3C(=O)N[C@@H](CCC(=O)O)C(=O)N[C@H](CCCCNC(=O)CCc3cn(CCOCCOCCOCCOCCOCCC(=O)N[C@H]4CSCCC(=O)N5CN6CN(C5)C(=O)CCSC[C@H](NC(=O)[C@@H](CC(=O)O)NC(=O)[C@H](Cc5cccc7ccccc57)NC(=O)[C@@H]5CCCN5C4=O)C(=O)N[C@@H](CCSC)C(=O)N[C@@H](CCCCNC(=N)N)C(=O)N[C@@H](CC(=O)O)C(=O)N[C@@H](Cc4c[nH]c5ccccc45)C(=O)N[C@@H](CO)C(=O)N[C@@H]([C@@H](C)O)C(=O)N4CCC[C@H]4C(=O)N4C[C@H](O)C[C@H]4C(=O)N[C@@H](Cc4c[nH]c5ccccc45)C(=O)N[C@H](C(N)=O)CSCCC6=O)nn3)C(=O)N3CCC[C@H]3C(=O)N[C@@H](Cc3ccc(O)cc3)C(=O)N2)C(=O)CCSC[C@@H](C(N)=O)NC1=O
Kd [2]: 878 nM

CCCC[C@@H]1NC(=O)[C@H](Cc2ccc(O)cc2)NC(=O)[C@@H]2CCCN2C(=O)[C@H](CC(=O)O)NC(=O)[C@H](C)NC(=O)[C@H](Cc2ccccc2)NC(=O)[C@@H]2CSCCC(=O)N3CN(CN(C3)C(=O)CCSC[C@@H](C(=O)N[C@@H](C)C(N)=O)NC1=O)C(=O)CCSC[C@H](NC(C)=O)C(=O)N[C@@H](CC(C)(C)C)C(=O)N1CCC[C@H]1C(=O)N[C@@H](CCC(=O)O)C(=O)N[C@H](CCCCNC(=O)CCc1cn(CCOCCOCCOCCOCCOCCC(=O)N[C@H]3CSCCC(=O)N4CN5CN(C4)C(=O)CCSC[C@H](NC(=O)[C@@H](CC(=O)O)NC(=O)[C@H](Cc4cccc6ccccc46)NC(=O)[C@@H]4CCCN4C3=O)C(=O)N[C@@H](CCSC)C(=O)N[C@@H](CCCCNC(=N)N)C(=O)N[C@@H](CC(=O)O)C(=O)N[C@@H](Cc3c[nH]c4ccccc34)C(=O)N[C@@H](CO)C(=O)N[C@@H]([C@@H](C)O)C(=O)N3CCC[C@H]3C(=O)N3C[C@H](O)C[C@H]3C(=O)N[C@@H](Cc3c[nH]c4ccccc34)C(=O)N[C@H](C(N)=O)CSCCC5=O)nn1)C(=O)N1CCC[C@H]1C(=O)N[C@@H](Cc1ccc(O)cc1)C(=O)N2
Activity (PBMC [3]): Dde | Activity (PBMC [4]): Dde | solubility thermodynamic [5]: 29 mg/mL (≈ 6.16 mM) | clearance [6]: 30 mL/min/kg | Vd [7]: 0.6 L/kg | half-life [8]: 30 min | fold change (FC) [9]: 8.3 | fold change (FC) [10]: 2 | half-life [1]: 55.8 min | Activity (CT26 [11]): Active | Activity (CT26 [12]): Active | fold change (FC) [13]: 8.3 | fold change (FC) [14]: 2

CCCC[C@@H]1NC(=O)[C@H](Cc2ccc(O)cc2)NC(=O)[C@@H]2CCCN2C(=O)[C@H](CC(=O)O)NC(=O)[C@H](C)NC(=O)[C@H](Cc2ccccc2)NC(=O)[C@@H]2CSCCC(=O)N3CN(CN(C3)C(=O)CCSC[C@@H](C(=O)N[C@@H](CNC(=O)CCc3cn(CCOCCOCCOCCOCCOCCOCCOCCOCCOCCOCCNC(=O)N[C@H]4CSCCC(=O)N5CN6CN(C5)C(=O)CCSC[C@H](NC(=O)[C@@H](CC(=O)O)NC(=O)[C@H](Cc5cccc7ccccc57)NC(=O)[C@@H]5CCCN5C4=O)C(=O)N[C@@H](CCSC)C(=O)N[C@@H](CCCCNC(=N)N)C(=O)N[C@@H](CC(=O)O)C(=O)N[C@@H](Cc4c[nH]c5ccccc45)C(=O)N[C@@H](CO)C(=O)N[C@@H]([C@@H](C)O)C(=O)N4CCC[C@H]4C(=O)N4C[C@H](O)C[C@H]4C(=O)N[C@@H](Cc4c[nH]c5ccccc45)C(=O)N[C@H](C(N)=O)CSCCC6=O)nn3)C(N)=O)NC1=O)C(=O)CCSC[C@H](NC(=O)[C@H](C)NC(C)=O)C(=O)NC([C@@H](C)CC)C(=O)N[C@@H](CCC(=O)O)C(=O)N[C@@H](CCC(=O)O)C(=O)NCC(=O)N[C@@H](CCC(N)=O)C(=O)N[C@@H](Cc1ccc(O)cc1)C(=O)N2 (stereo not given in full)
Activity [15]: 73 nM

CCCC[C@@H]1NC(=O)[C@H](Cc2ccc(O)cc2)NC(=O)[C@@H]2CCCN2C(=O)[C@H](CC(=O)O)NC(=O)[C@H](C)NC(=O)[C@H](Cc2ccccc2)NC(=O)[C@@H]2CSCCC(=O)N3CN(CN(C3)C(=O)CCSC[C@@H](C(=O)N[C@@H](CNC(=O)CCc3cn(CCOCCOCCOCCOCCOCCOCCOCCOCCOCCOCCOCCOCCC(=O)NCCC(=O)N(C)CC(=O)N(C)CC(=O)N(C)CC(=O)N(C)CC(=O)N(C)CC(=O)N(C)CC(=O)N(C)CC(=O)N(C)CC(=O)N(C)CC(=O)N(C)CC(=O)N[C@H]4CSCCC(=O)N5CN6CN(C5)C(=O)CCSC[C@H](NC(=O)[C@@H](CC(=O)O)NC(=O)[C@H](Cc5cccc7ccccc57)NC(=O)[C@@H]5CCCN5C4=O)C(=O)N[C@H](CCSC)C(=O)N[C@@H](CCCCNC(=N)N)C(=O)N[C@H](CC(=O)O)C(=O)N[C@@H](Cc4c[nH]c5ccccc45)C(=O)N[C@@H](CO)C(=O)N[C@@H]([C@H](C)O)C(=O)N4CCC[C@H]4C(=O)N4C[C@H](O)C[C@H]4C(=O)N[C@@H](Cc4c[nH]c5ccccc45)C(=O)N[C@H](C(N)=O)CSCCC6=O)nn3)C(N)=O)NC1=O)C(=O)CCSC[C@H](NC(C)=O)C(=O)N[C@@H](CC(C)(C)C)C(=O)N1CCC[C@H]1C(=O)N[C@@H](CCC(=O)O)C(=O)N[C@@H](C)C(=O)N1CCC[C@H]1C(=O)N[C@@H](Cc1ccc(O)cc1)C(=O)N2
Activity (PBMC [3]): Dde | Activity (PBMC [4]): Dde | half-life [1]: 21.6 min
